{"data": "Experimental data gathered from unrelated publications", "CYP2C9": "Cytochrome P450 2C9 (CYP2C9, Homo sapiens, UniProt P11712)", "note": "Each line is one published result; the experiments were not run side by side."}
{"Compound": "Cc1ccc(-c2nnc(N[C@@H](Cc3ccc(C#N)cc3)C(=O)N3CCc4ccccc43)o2)cc1", "assay": "metabolic stability", "system": "rat, liver microsomes", "setting": "10 µM, pH 7.4", "measurement": "half-life", "result": "14 min"}
{"Compound": "CN(C)C(=O)c1cc2cnc(Nc3ccc(-c4ccc5c(=O)cc(N6CCOCC6)oc5c4)cc3)nc2n1C1CCCC1.Cl", "system": "BALB/c mouse, plasma", "setting": "oral, 20 mg/kg", "measurement": "AUC(0-inf)", "result": "7.81 µg·h/mL"}
{"Compound": "COc1ccc(-c2coc3cc(O[C@@H]4O[C@H](CO)[C@@H](O)[C@H](O)[C@H]4O)ccc3c2=O)cc1O", "target or system": "CYP2C9", "assay": "enzyme activity, inhibitor", "system": "human, liver microsomes", "measurement": "IC50", "result": "> 200 µM"}
{"Compound": "OCc1ccc(-c2nn(Cc3ccccn3)c3ccccc23)o1", "assay": "metabolic stability", "system": "rat, liver microsomes", "setting": "1 µM, pH 7.4", "measurement": "half-life", "result": "11 min"}
{"Compound": "CC(=O)O[C@@H]1[C@@H](O)[C@H](O[C@H]2CC[C@]34C[C@]35CC[C@]3(C)[C@@H]([C@@]6(C)CC[C@@H](C(C)(C)O)O6)[C@@H](O)C[C@@]3(C)[C@@H]5C[C@H](O[C@@H]3O[C@H](CO)[C@@H](O)[C@H](O)[C@H]3O)[C@H]4C2(C)C)OC[C@H]1O", "target or system": "CYP2C9", "assay": "enzyme activity, inhibitor", "system": "human, liver microsomes", "measurement": "IC50", "result": "> 200 µM"}
{"Compound": "CSc1ccccc1C(=O)NCCn1cc(C(=O)NCc2cccc(C)n2)c(=O)c2cc3c(cc21)OCO3", "target or system": "CYP2C9", "assay": "enzyme activity, inhibitor", "system": "human, liver microsomes", "setting": "20 min, without NADPH, with preincubation", "measurement": "IC50", "result": "> 100 µM"}
{"Compound": "OCc1ccc(-c2nn(Cc3ccccc3)c3ccccc23)o1", "assay": "metabolic stability", "system": "rat, liver microsomes", "measurement": "half-life", "result": "5 min"}
{"Compound": "N#Cc1ccc(C[C@H](NC(=O)c2cc3cc(F)ccc3[nH]2)C(=O)N2CCc3ccccc32)cc1", "assay": "metabolic stability", "system": "rat, liver microsomes", "setting": "10 µM, pH 7.4", "measurement": "half-life", "result": "76 min"}
{"Compound": "CSc1ccccc1C(=O)NCCn1cc(C(=O)NCc2cccc(C)n2)c(=O)c2cc3c(cc21)OC(F)(F)O3", "target or system": "CYP2C9", "assay": "enzyme activity, inhibitor", "system": "human, liver microsomes", "setting": "20 min, without NADPH, with preincubation", "measurement": "IC50", "result": "> 100 µM"}
